Laboratory results: ChEMBL document CHEMBL1136812, “Structure-activity relationships of dimethindene derivatives as new M2-selective muscarinic receptor antagonists” (J Med Chem, 2003)

molecular target: T1, Muscarinic acetylcholine receptor M1 (Homo sapiens, UniProt P11229); assay: Binding affinity towards cloned human muscarinic acetylcholine receptor M1 stably expressed in CHO-K1 cells using [3H]N-methylscopolamine; type: cell-based
T1 sequence (P11229 whole entry): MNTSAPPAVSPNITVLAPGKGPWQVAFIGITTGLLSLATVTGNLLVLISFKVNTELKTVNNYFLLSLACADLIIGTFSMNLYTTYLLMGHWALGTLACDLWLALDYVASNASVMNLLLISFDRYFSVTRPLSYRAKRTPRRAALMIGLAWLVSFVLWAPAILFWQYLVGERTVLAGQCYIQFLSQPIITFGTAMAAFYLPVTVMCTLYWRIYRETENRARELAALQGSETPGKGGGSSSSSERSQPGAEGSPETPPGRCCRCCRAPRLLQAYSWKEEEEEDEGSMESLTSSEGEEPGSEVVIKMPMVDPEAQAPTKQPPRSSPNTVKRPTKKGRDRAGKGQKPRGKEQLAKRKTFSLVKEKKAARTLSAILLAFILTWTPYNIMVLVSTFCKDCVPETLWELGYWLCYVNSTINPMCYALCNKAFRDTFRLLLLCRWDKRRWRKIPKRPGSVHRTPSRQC

**Q.** `CC(C1=C(CCN2CCCCC2)Cc2ccccc21)c1ccccn1` (stereo unspecified) was tested. Which Ki did it give?
**A.** Its Ki is 1910 nM.

**Q.** For `COc1ccc2c(c1)CC(CCN(C)C)=C2C(C)c1ccccn1` (stereo unspecified), which Ki is on record?
**A.** The Ki was 1550 nM.

**Q.** Which Ki does the source give for `CCCC(C1=C(CCN(C)C)Cc2ccccc21)c1ccccn1` (stereo unspecified) here?
**A.** The Ki was 245 nM.

**Q.** For `Cc1ccc2c(c1)C(C(C)c1ccccn1)=C(CCN(C)C)C2` (stereo unspecified), which Ki is on record?
**A.** The Ki was 1620 nM.

**Q.** `CC(C1=C(CCCN(C)C)Cc2ccccc21)c1ccccn1` (stereo unspecified) was tested. Which Ki did it give?
**A.** The Ki was 891 nM.

**Q.** With `COc1ccc2c(c1)C(C(C)c1ccccn1)=C(CCN(C)C)C2` (stereo unspecified) as the compound, how does the Ki read?
**A.** The Ki was 3720 nM.

**Q.** `CN(C)CCNC(=O)C1=C(Cc2cccnc2)c2ccccc2C1` was tested. Which Ki did it give?
**A.** Its Ki is 49000 nM.

**Q.** With `CN(C)CCOC(=O)C1=C(Cc2cccnc2)c2ccccc2C1` as the compound, how does the Ki read?
**A.** Its Ki is 3550 nM.

molecular target: Muscarinic acetylcholine receptor M3 (Homo sapiens, UniProt P20309); assay: Binding affinity towards cloned human muscarinic acetylcholine receptor M3 stably expressed in CHO-K1 cells using [3H]N-methylscopolamine; type: cell-based
Sequence (P20309 whole entry): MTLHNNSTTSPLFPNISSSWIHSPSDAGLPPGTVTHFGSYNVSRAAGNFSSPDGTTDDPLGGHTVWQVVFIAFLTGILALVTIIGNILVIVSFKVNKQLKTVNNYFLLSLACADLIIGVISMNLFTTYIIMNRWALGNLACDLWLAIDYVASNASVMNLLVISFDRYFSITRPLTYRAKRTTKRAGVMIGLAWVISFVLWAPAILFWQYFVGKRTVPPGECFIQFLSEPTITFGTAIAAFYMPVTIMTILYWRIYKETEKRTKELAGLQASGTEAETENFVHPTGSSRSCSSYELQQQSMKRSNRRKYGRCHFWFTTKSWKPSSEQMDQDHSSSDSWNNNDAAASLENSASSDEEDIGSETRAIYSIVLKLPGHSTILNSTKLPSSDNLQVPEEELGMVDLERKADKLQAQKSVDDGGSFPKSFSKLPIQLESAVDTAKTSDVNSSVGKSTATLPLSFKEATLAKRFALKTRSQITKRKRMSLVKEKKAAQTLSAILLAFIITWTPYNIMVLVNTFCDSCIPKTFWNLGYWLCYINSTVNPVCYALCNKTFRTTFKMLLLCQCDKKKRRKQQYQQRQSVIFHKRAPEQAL

**Q.** `CC(C1=C(CCN2CCCCC2)Cc2ccccc21)c1ccccn1` (stereo unspecified) was tested. Which Ki did it give?
**A.** Its Ki is 1780 nM.

**Q.** How did the Ki turn out when `COc1ccc2c(c1)CC(CCN(C)C)=C2C(C)c1ccccn1` (stereo unspecified) was run?
**A.** The Ki was 1170 nM.

**Q.** For `CCCC(C1=C(CCN(C)C)Cc2ccccc21)c1ccccn1` (stereo unspecified), which Ki is on record?
**A.** The Ki was 631 nM.

**Q.** With `Cc1ccc2c(c1)C(C(C)c1ccccn1)=C(CCN(C)C)C2` (stereo unspecified) as the compound, how does the Ki read?
**A.** The Ki was 2510 nM.

**Q.** For `CC(C1=C(CCCN(C)C)Cc2ccccc21)c1ccccn1` (stereo unspecified), which Ki is on record?
**A.** Its Ki is 575 nM.

**Q.** `COc1ccc2c(c1)C(C(C)c1ccccn1)=C(CCN(C)C)C2` (stereo unspecified) was tested. Which Ki did it give?
**A.** The Ki was 3160 nM.

**Q.** Which Ki does the source give for `CN(C)CCNC(=O)C1=C(Cc2cccnc2)c2ccccc2C1` here?
**A.** The Ki was 49000 nM.

**Q.** For `CN(C)CCOC(=O)C1=C(Cc2cccnc2)c2ccccc2C1`, which Ki is on record?
**A.** The Ki was 8130 nM.

molecular target: T2, Muscarinic acetylcholine receptor M5 (Homo sapiens, UniProt P08912); assay: Binding affinity towards cloned human muscarinic acetylcholine receptor M5 stably expressed in CHO-K1 cells using [3H]N-methylscopolamine; type: cell-based
T2 sequence (P08912 whole entry): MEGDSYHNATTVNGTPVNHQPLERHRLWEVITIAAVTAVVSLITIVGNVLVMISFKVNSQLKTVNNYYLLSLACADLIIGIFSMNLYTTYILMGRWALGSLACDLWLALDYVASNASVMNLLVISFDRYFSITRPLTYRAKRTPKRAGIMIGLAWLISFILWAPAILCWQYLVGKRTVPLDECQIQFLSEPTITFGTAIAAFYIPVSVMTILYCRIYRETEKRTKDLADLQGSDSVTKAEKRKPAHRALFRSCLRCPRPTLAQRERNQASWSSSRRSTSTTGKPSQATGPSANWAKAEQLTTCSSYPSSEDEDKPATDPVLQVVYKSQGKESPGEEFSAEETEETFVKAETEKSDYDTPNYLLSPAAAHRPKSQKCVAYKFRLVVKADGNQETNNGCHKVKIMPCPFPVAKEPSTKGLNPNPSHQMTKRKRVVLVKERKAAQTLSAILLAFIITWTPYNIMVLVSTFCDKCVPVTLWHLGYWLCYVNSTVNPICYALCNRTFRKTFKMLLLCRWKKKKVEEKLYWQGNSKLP

**Q.** With `CC(C1=C(CCN2CCCCC2)Cc2ccccc21)c1ccccn1` (stereo unspecified) as the compound, how does the Ki read?
**A.** Its Ki is 2340 nM.

**Q.** For `COc1ccc2c(c1)CC(CCN(C)C)=C2C(C)c1ccccn1` (stereo unspecified), which Ki is on record?
**A.** Its Ki is 6030 nM.

**Q.** With `CCCC(C1=C(CCN(C)C)Cc2ccccc21)c1ccccn1` (stereo unspecified) as the compound, how does the Ki read?
**A.** The Ki was 302 nM.

**Q.** For `Cc1ccc2c(c1)C(C(C)c1ccccn1)=C(CCN(C)C)C2` (stereo unspecified), which Ki is on record?
**A.** The Ki was 5890 nM.

**Q.** Which Ki does the source give for `CC(C1=C(CCCN(C)C)Cc2ccccc21)c1ccccn1` (stereo unspecified) here?
**A.** Its Ki is 3240 nM.

**Q.** `COc1ccc2c(c1)C(C(C)c1ccccn1)=C(CCN(C)C)C2` (stereo unspecified) was tested. Which Ki did it give?
**A.** Its Ki is 8910 nM.

**Q.** For `CN(C)CCNC(=O)C1=C(Cc2cccnc2)c2ccccc2C1`, which Ki is on record?
**A.** Its Ki is 66100 nM.

**Q.** How did the Ki turn out when `CN(C)CCOC(=O)C1=C(Cc2cccnc2)c2ccccc2C1` was run?
**A.** Its Ki is 11200 nM.

molecular target: Histamine H1 receptor (Homo sapiens, UniProt P35367); assay: Compound was evaluated for binding affinity towards cloned human histamine H1 receptors stably expressed in CHO-K1 cells using [3H]mepyramine; type: cell-based
Sequence (P35367 whole entry): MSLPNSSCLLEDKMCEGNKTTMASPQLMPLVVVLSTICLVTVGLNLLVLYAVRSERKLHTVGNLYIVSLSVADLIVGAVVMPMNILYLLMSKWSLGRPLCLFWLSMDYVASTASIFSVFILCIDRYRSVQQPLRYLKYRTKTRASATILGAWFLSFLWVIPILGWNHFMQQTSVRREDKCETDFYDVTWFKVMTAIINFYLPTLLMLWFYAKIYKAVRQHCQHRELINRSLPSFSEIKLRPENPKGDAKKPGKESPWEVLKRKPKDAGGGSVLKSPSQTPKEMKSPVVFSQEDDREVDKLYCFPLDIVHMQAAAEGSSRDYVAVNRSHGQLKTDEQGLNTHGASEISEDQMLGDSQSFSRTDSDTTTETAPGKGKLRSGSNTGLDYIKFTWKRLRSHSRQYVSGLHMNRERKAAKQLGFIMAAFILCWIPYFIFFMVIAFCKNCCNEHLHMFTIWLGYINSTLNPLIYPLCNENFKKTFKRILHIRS
Summary of the method: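 CHO-K1 membranes with stable human H1 receptor, 18 µg/mL final protein. […] Nonspecific binding with 0.1 mM terfenadine. Filtered and counted. Ki by Cheng-Prusoff. pKi mean ± SD, ≥3 experiments in duplicate.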

**Q.** How did the Ki turn out when `CC(C1=C(CCN(C)C)Cc2ccccc21)c1ccccn1` (stereo unspecified) [DIMETHINDENE] was run?
**A.** The Ki was 0.692 nM.

molecular target: T3, Muscarinic acetylcholine receptor M4 (Homo sapiens, UniProt P08173); assay: Binding affinity towards cloned human muscarinic acetylcholine receptor M4 stably expressed in CHO-K1 cells using [3H]N-methylscopolamine; type: cell-based
T3 sequence (P08173 whole entry): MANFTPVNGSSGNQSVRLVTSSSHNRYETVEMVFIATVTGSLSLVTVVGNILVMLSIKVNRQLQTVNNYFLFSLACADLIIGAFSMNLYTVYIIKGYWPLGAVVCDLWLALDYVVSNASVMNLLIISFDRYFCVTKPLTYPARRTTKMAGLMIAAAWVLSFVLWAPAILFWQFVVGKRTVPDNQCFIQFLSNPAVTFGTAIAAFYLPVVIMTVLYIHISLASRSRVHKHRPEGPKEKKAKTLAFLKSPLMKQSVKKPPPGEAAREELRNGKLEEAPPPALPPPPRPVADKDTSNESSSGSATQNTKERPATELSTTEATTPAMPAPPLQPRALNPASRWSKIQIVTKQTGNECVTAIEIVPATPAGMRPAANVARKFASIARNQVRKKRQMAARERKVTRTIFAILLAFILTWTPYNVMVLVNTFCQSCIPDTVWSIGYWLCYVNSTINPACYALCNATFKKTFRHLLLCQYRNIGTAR

**Q.** With `CC(C1=C(CCN2CCCCC2)Cc2ccccc21)c1ccccn1` (stereo unspecified) as the compound, how does the Ki read?
**A.** Its Ki is 1910 nM.

**Q.** With `COc1ccc2c(c1)CC(CCN(C)C)=C2C(C)c1ccccn1` (stereo unspecified) as the compound, how does the Ki read?
**A.** Its Ki is 4170 nM.

**Q.** With `CCCC(C1=C(CCN(C)C)Cc2ccccc21)c1ccccn1` (stereo unspecified) as the compound, how does the Ki read?
**A.** The Ki was 617 nM.

**Q.** For `Cc1ccc2c(c1)C(C(C)c1ccccn1)=C(CCN(C)C)C2` (stereo unspecified), which Ki is on record?
**A.** The Ki was 3240 nM.

**Q.** For `CC(C1=C(CCCN(C)C)Cc2ccccc21)c1ccccn1` (stereo unspecified), which Ki is on record?
**A.** The Ki was 1700 nM.

**Q.** How did the Ki turn out when `COc1ccc2c(c1)C(C(C)c1ccccn1)=C(CCN(C)C)C2` (stereo unspecified) was run?
**A.** The Ki was 8510 nM.

**Q.** How did the Ki turn out when `CN(C)CCNC(=O)C1=C(Cc2cccnc2)c2ccccc2C1` was run?
**A.** The Ki was 46800 nM.

**Q.** Which Ki does the source give for `CN(C)CCOC(=O)C1=C(Cc2cccnc2)c2ccccc2C1` here?
**A.** The Ki was 13200 nM.

molecular target: T4, Muscarinic acetylcholine receptor M2 (Homo sapiens, UniProt P08172); assay: Binding affinity towards cloned human muscarinic acetylcholine receptor M2 stably expressed in CHO-K1 cells using [3H]N-methylscopolamine; type: cell-based
T4 sequence (P08172 whole entry): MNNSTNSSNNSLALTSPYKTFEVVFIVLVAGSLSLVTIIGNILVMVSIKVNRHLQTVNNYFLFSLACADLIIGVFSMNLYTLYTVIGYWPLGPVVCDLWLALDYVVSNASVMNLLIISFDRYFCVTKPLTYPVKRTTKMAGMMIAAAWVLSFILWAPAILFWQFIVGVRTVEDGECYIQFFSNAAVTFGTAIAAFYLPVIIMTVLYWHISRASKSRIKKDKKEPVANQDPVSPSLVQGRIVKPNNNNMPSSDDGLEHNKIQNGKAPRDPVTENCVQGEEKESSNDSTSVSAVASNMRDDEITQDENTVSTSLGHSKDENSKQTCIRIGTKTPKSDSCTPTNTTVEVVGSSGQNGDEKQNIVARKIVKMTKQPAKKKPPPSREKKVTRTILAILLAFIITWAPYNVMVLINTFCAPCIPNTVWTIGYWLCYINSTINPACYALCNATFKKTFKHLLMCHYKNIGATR

**Q.** How did the Ki turn out when `CC(C1=C(CCN2CCCCC2)Cc2ccccc21)c1ccccn1` (stereo unspecified) was run?
**A.** Its Ki is 851 nM.

**Q.** How did the Ki turn out when `COc1ccc2c(c1)CC(CCN(C)C)=C2C(C)c1ccccn1` (stereo unspecified) was run?
**A.** Its Ki is 1070 nM.

**Q.** For `CCCC(C1=C(CCN(C)C)Cc2ccccc21)c1ccccn1` (stereo unspecified), which Ki is on record?
**A.** Its Ki is 676 nM.

**Q.** `Cc1ccc2c(c1)C(C(C)c1ccccn1)=C(CCN(C)C)C2` (stereo unspecified) was tested. Which Ki did it give?
**A.** Its Ki is 1950 nM.

**Q.** `CC(C1=C(CCCN(C)C)Cc2ccccc21)c1ccccn1` (stereo unspecified) was tested. Which Ki did it give?
**A.** Its Ki is 263 nM.

**Q.** With `COc1ccc2c(c1)C(C(C)c1ccccn1)=C(CCN(C)C)C2` (stereo unspecified) as the compound, how does the Ki read?
**A.** The Ki was 1020 nM.

**Q.** For `CN(C)CCNC(=O)C1=C(Cc2cccnc2)c2ccccc2C1`, which Ki is on record?
**A.** The Ki was 39800 nM.

**Q.** `CN(C)CCOC(=O)C1=C(Cc2cccnc2)c2ccccc2C1` was tested. Which Ki did it give?
**A.** The Ki was 6030 nM.
